Data on 30 molecules can be found in ChEMBL document CHEMBL2417467, “Antiproliferative cardiac glycosides from the latex of Antiaris toxicaria” (J Nat Prod, 2013).

Molecules are shown by their SMILES. Active and inactive are the calls of the source. No cut-off for these calls is given here.

The term inhibition denotes the percentage by which the read-out fell short of the control.

Assay [1] can be described thus: Cytotoxicity against human NIH-H460 cells assessed as cell viability at 50 nM after 48 hrs by MTT assay relative to control. Format: functional. The note with it: NIH-H460, 48 h. Summed up: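 NIH-H460 cells (RPMI 1640, 10% FBS, 1% L-glutamine, penicillin/streptomycin) were seeded at 1 × 10^4 cells/well and exposed to 50 nM for 48 h. MTT was then added at 0.5 mg/mL final in medium for 2 h in the dark at 37 °C. Formazan was dissolved in DMSO for 15 min at RT and read at 570 nm. Output was inhibitory rate (%).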
Background: Formazan colour is commonly taken as a measure of viable cells.

Assay [2] deals with NIH-H460. Put plainly: Induction of apoptosis in human NIH-H460 cells assessed as localization of Nur77 in nucleus at 20 nM after 3 hrs by immunofluorescence microscopic analysis. Format: functional, cell-based. Summed up:
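NIH-H460 cells on slides were treated with 20 nM for 3 h, then given MitoTracker Red (25 nM) for 15 min. Cells were permeabilised with 0.01% digitonin in PBS for 30 min and blocked with 1% BSA for 30 min. Anti-Nur77 (1:200) was applied for 3 h at RT, then FITC/Cy3 anti-rabbit IgG for 1 h. DAPI marked nuclei, and images were taken by confocal microscopy.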

Assay [3] has as its system NIH-H460. Put plainly: Induction of Nur77 protein expression in human NIH-H460 cells at […] by Western blotting analysis. Format: functional, cell-based. Summed up:
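NIH-H460 cells were treated with vehicle or compound, either at 2.5–40 nM for 3 h or at 20 nM over a time course. Equal amounts of lysate were run on 8% SDS-PAGE and blotted to PVDF. Membranes were blocked in 5% milk/TBST and probed overnight at 4 °C with anti-Nur77 (1:1000). Bands were detected by ECL, with β-actin reprobe as loading control.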
Background: In western blotting, separated proteins are transferred to a membrane and probed.

The test system of assay [4] is NIH-H460. Description: Induction of apoptosis in human NIH-H460 cells assessed as caspase-3 activation at 20 nM after 24 hrs by Western blotting analysis. Format: functional, cell-based.
A short description of assay [5]: Induction of apoptosis in human NIH-H460 cells at 20 nM after 36 hrs by microscopic analysis relative to control. It is filed as functional. Summed up:
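NIH-H460 cells were exposed to vehicle or 20 nM in serum-free medium for up to 36 h. Detached and attached cells were pooled and stained with 50 μg/mL DAPI plus 100 μg/mL RNase A at 37 °C for 20 min. Apoptotic cells were scored by cytoplasmic shrinkage, membrane blebbing and nuclear condensation/fragmentation, and reported as % apoptotic cells.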

As to `C[C@@H]1O[C@@H](O[C@H]2CC[C@@]3(C=O)[C@H](CC[C@@H]4[C@@H]3C[C@@H](O)[C@]3(C)[C@@H](C5=CC(=O)OC5)CC[C@]43O)C2)[C@H](O)[C@H](O)[C@H]1O`, the inhibition at 0.05 µM in assay [1] was 81.9%.
In the case of `C[C@@H]1O[C@@H](O[C@H]2CC[C@]3(CO)[C@H]4C[C@@H](O)[C@]5(C)[C@@H](C6=CC(=O)OC6)CC[C@]5(O)[C@@H]4CC[C@]3(O)C2)[C@H](O)[C@H](O)[C@H]1O`, in assay [1], the inhibition at 0.05 µM was determined as 60.2%.
On the same count and under the same terms, the figure for `C[C@H]1O[C@@H](O[C@@H]2CC[C@]3(C=O)[C@H]4C[C@@H](O)[C@]5(C)[C@@H](C6=CC(=O)OC6)CC[C@]5(O)[C@@H]4CC[C@]3(O)C2)[C@H](O)[C@H](O)[C@@H]1O` is 6.9%.
Still for that read-out and setting: the figure for `C[C@@H]1O[C@@H](O[C@H]2CC[C@@]3(CO)[C@H](CC[C@@H]4[C@@H]3CC[C@]3(C)[C@@H](C5=CC(=O)OC5)CC[C@]43O)C2)[C@H](O)[C@H](O)[C@H]1O` is 82.4%.
The same measure, in the same setting: the figure for `C[C@H]1O[C@@H](O[C@H]2CC[C@]3(C)[C@H]4C[C@@H](O)[C@]5(C)[C@@H](C6=CC(=O)OC6)CC[C@]5(O)[C@@H]4CC[C@]3(O)C2)[C@H](O)[C@H](O)[C@@H]1O` [ANTIOGOSIDE] is 34.3%; for `C[C@H]1O[C@@H](O[C@H]2CC[C@]3(CO)[C@H]4C[C@@H](O)[C@]5(C)[C@@H](C6=CC(=O)OC6)CC[C@]5(O)[C@@H]4CC[C@]3(O)C2)[C@H](O)[C@H](O)[C@H]1O` it is 64.2%.
In the case of `C[C@]12CC[C@H]3[C@@H](CC[C@]4(O)C[C@@H](O)CC[C@]34CO[C@@H]3O[C@H](CO)[C@@H](O)[C@H](O)[C@H]3O)[C@@]1(O)CC[C@@H]2C1=CC(=O)OC1`, the inhibition at 0.05 µM in assay [1] is 29.4%.
Consider `C[C@H]1O[C@@H](O[C@@H]2CC[C@]3(C=O)[C@H]4CC[C@]5(C)[C@@H](C6=CC(=O)OC6)CC[C@]5(O)[C@@H]4CC[C@]3(O)C2)[C@H](O)[C@H](O)[C@H]1O`, for which the inhibition at 0.05 µM in assay [1] is 6.8%.
On the same count and under the same terms, the figure for `C[C@@H]1O[C@@H](O[C@H]2CC[C@]3(C=O)[C@H]4C[C@H](O)[C@]5(C)[C@@H](C6=CC(=O)OC6)CC[C@]5(O)[C@@H]4CC[C@]3(O)C2)[C@H](O)[C@H](O)[C@H]1O` is 82.8%.
As for `C[C@H]1O[C@@H](O[C@H]2CC[C@]3(C=O)[C@H]4C[C@@H](O)[C@]5(C)[C@H](C6=CC(=O)OC6)CC[C@]5(O)[C@@H]4CC[C@]3(O)C2)[C@H](O)[C@H](O)[C@H]1O`, the inhibition at 0.05 µM in assay [1] stood at 9.3%.
On the same count and under the same terms, the figure for `C[C@H]1O[C@@H](O[C@@H]2CC[C@]3(C=O)[C@H]4C[C@@H](O)[C@]5(C)[C@@H](C6=CC(=O)OC6)CC[C@]5(O)[C@@H]4CC[C@]3(O)C2)[C@H](O)[C@H](O)[C@H]1O` is 3.2%.
As to `C[C@H]1O[C@H](O[C@H]2CC[C@]3(C=O)[C@H]4C[C@@H](O)[C@]5(C)[C@@H](C6=CC(=O)OC6)CC[C@]5(O)[C@@H]4CC[C@]3(O)C2)[C@H](O)[C@H](O)[C@H]1O`, in assay [1], the inhibition at 0.05 µM stood at 45%.
Consider `C[C@@H]1O[C@@H](O[C@H]2CC[C@]3(C)[C@H]4C[C@@H](O)[C@]5(C)[C@@H](C6=CC(=O)OC6)CC[C@]5(O)[C@@H]4CC[C@]3(O)C2)[C@H](O)[C@H](O)[C@H]1O` [ANTIOSIDE], for which, in assay [1], the inhibition at 0.05 µM was found to be 75.7%.
Still for that read-out and setting: the figure for `C[C@@H]1O[C@@H](O[C@H]2CC[C@]3(C=O)[C@H]4C[C@@H](O)[C@]5(C)[C@H](C6=CC(=O)OC6)CC[C@]5(O)[C@@H]4CC[C@]3(O)C2)[C@H](O)[C@H](O)[C@H]1O` is 6.2%.
Turning to `C[C@H]1O[C@@H](O[C@H]2CC[C@]3(C(=O)O)[C@H]4C[C@@H](O)[C@]5(C)[C@@H](C6=CC(=O)OC6)CC[C@]5(O)[C@@H]4CC[C@]3(O)C2)[C@H](O)[C@H](O)[C@@H]1O`, the outcome in the assay with NIH-H460 [2] and in the assay on NIH-H460 [3] was Active. Besides, the inhibition at 0.05 µM in assay [1] was 7.8%. In addition, the outcome in the assay with NIH-H460 [4] was inactive. The molecule also returned an Activity in assay [5] of 3.4%.
`C[C@@H]1O[C@H](O[C@@H]2CC[C@]3(C=O)[C@H]4CC[C@]5(C)[C@@H](C6=CC(=O)OC6)CC[C@]5(O)[C@@H]4CC[C@]3(O)C2)[C@H](O)[C@H](O)[C@H]1O` [ANTIAROSIDE C]: in assay [1], the inhibition at 0.05 µM turned out to be 18.9%.
In the case of `C[C@H]1O[C@@H](O[C@H]2CC[C@@]3(CO)[C@H](CC[C@@H]4[C@@H]3C[C@@H](O)[C@]3(C)[C@@H](C5=CC(=O)OC5)CC[C@]43O)C2)[C@H](O)[C@H](O)[C@H]1O`, the inhibition at 0.05 µM in assay [1] is 63.8%.
Still for that read-out and setting: the figure for `C[C@H]1O[C@@H](O[C@H]2CC[C@]3(C=O)[C@H]4CC[C@]5(C)[C@@H](C6=CC(=O)OC6)CC[C@]5(O)[C@@H]4CC[C@]3(O)C2)[C@H](O)[C@H](O)[C@H]1O` [DESGLUCOCHEIROTOXIN] is 76.9%.
Regarding `CO[C@H]1[C@@H](O[C@H]2CC[C@]3(C=O)[C@H]4CC[C@]5(C)[C@@H](C6=CC(=O)OC6)CC[C@]5(O)[C@@H]4CC[C@]3(O)C2)O[C@H](C)[C@@H](O)[C@H]1O` [STROPHATHOJAVOSIDE], in assay [1], the inhibition at 0.05 µM came to 65%.
Same read-out and setting: the figure for `C[C@@H]1O[C@H](O[C@H]2CC[C@]3(CO)[C@H]4CC[C@]5(C)[C@@H](C6=CC(=O)OC6)CC[C@]5(O)[C@@H]4CC[C@]3(O)C2)[C@H](O)[C@H](O)[C@H]1O` [CONVALLATOXOL] is 80.7%.
On to `C[C@@H]1O[C@H](O[C@H]2CC[C@]3(C=O)[C@H]4C[C@@H](O)[C@]5(C)[C@@H](C6=CC(=O)OC6)CC[C@]5(O)[C@@H]4CC[C@]3(O)C2)[C@H](O)[C@H](O)[C@H]1O`, for which, in assay [1], the inhibition at 0.05 µM stood at 81.4%.
The same measure, in the same setting: the figure for `C[C@H]1O[C@H](O[C@H]2CC[C@]3(C=O)[C@H]4C[C@@H](O)[C@]5(C)[C@@H](C6=CC(=O)OC6)CC[C@]5(O)[C@@H]4CC[C@]3(O)C2)[C@H](O)[C@H](O)[C@@H]1O` [ANTIALLOSIDE] is 70.7%; for `C[C@H]1O[C@@H](O[C@H]2CC[C@]3(CO)[C@H]4CC[C@]5(C)[C@@H](C6=CC(=O)OC6)CC[C@]5(O)[C@@H]4CC[C@]3(O)C2)[C@H](O)[C@H](O)[C@H]1O` [DEGLUCOCHEIROTOXOL] it is 67.9%; for `C[C@@H]1O[C@@H](O[C@@H]2CC[C@]3(C=O)[C@H]4C[C@@H](O)[C@]5(C)[C@@H](C6=CC(=O)OC6)CC[C@]5(O)[C@@H]4CC[C@]3(O)C2)[C@H](O)[C@H](O)[C@H]1O` it is 6.3%.
In the case of `C[C@@H]1C[C@@H](O)[C@@H](O)[C@H](O[C@H]2CC[C@]3(C=O)[C@H]4C[C@@H](O)[C@]5(C)[C@@H](C6=CC(=O)OC6)CC[C@]5(O)[C@@H]4CC[C@]3(O)C2)O1`, the inhibition at 0.05 µM in assay [1] turned out to be 81.6%.
Turning to `CO[C@H]1[C@@H](O[C@H]2CC[C@]3(C=O)[C@H]4C[C@@H](O)[C@]5(C)[C@@H](C6=CC(=O)OC6)CC[C@]5(O)[C@@H]4CC[C@]3(O)C2)O[C@H](C)[C@@H](O)[C@@H]1O` [TOXICARIOSIDE B], in assay [1], the inhibition at 0.05 µM amounted to 71.4%.
On the same count and under the same terms, the figure for `C[C@H]1O[C@@H](O[C@H]2CC[C@@]3(C=O)[C@H](CC[C@@H]4[C@@H]3C[C@@H](O)[C@]3(C)[C@@H](C5=CC(=O)OC5)CC[C@]43O)C2)[C@H](O)[C@H](O)[C@H]1O` is 82.3%; for `C[C@@H]1O[C@@H](O[C@H]2CC[C@]3(C=O)[C@H]4CC[C@]5(C)[C@@H](C6=CC(=O)OC6)CC[C@]5(O)[C@@H]4CC[C@]3(O)C2)[C@H](O)[C@H](O)[C@H]1O` [CONVALLATOXIN] it is 82.1%.
Turning to `C[C@]12CC[C@H]3[C@@H](CC[C@]4(O)C[C@@H](O)CC[C@]34C(=O)O[C@@H]3O[C@H](CO)[C@@H](O)[C@H](O)[C@H]3O)[C@@]1(O)CC[C@@H]2C1=CC(=O)OC1`, the result with NIH-H460 [2] and in the assay with NIH-H460 [3] was Active. Moreover, in assay [1], the inhibition at 0.05 µM is 11.1%. Further, in the assay with NIH-H460 [4], the result was inactive. In addition, the Activity in assay [5] worked out at 6.8%.
As to `C[C@H]1O[C@@H](O[C@H]2CC[C@]3(C)[C@H]4C[C@@H](O)[C@]5(C)[C@@H](C6=CC(=O)OC6)CC[C@]5(O)[C@@H]4CC[C@]3(O)C2)[C@H](O)[C@H](O)[C@H]1O`, the inhibition at 0.05 µM in assay [1] turned out to be 33.9%.
